Bioassay records: PubChem, several laboratories
The list is not random: actives were taken first. Their share in the collection is about 4.1%.
hERG protect – hERG rescue from dofetilide block, primary screen, cell-based, CHO-hERG, FluxOR thallium flux, dofetilide IC70 | dofetilide IC70 present | activation (rescue from dofetilide block), less the hit threshold, % at 10 µM | 310,000 compounds, 0.51% hits | AID 1511, 2009;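 active = activation above the mean of controls blocked by dofetilide plus 5 SD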;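 note: thallium influx through hERG after potassium depolarization seen as dye fluorescence rise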
Cl transport mod – KCC2 cotransporter modulators, thallium flux, primary screen, cell-based, HEK293 KCC2, FluoZin-2 fluorescence, MLSMR; Solute carrier family 12 member 5 (Homo sapiens), Q9H2X9; KCC2 cells, thallium flux FluoZin-2 fluorescence; B-score of Tl+ flux slope (higher = more flux/activation; lower = inhibition) at 10 µM; 190,000 compounds, 2.2% hits;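 active = thallium flux slope and its plate-corrected score both differing from the plate sample mean at a set confidence after two filtering rounds, in either direction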;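 note: slope of fluorescence scaled to starting intensity during 10 to 20 s after thallium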
KCNQ1 pot – potentiators or activators of KCNQ1 channel, primary screen, cell-based, thallium flux, high-throughput | Potassium voltage-gated channel subfamily KQT member 1 (Homo sapiens), P51787 | CHO-K1 KCNQ1, thallium flux FluxOR fluorescence; active compounds read high | B-score at 10 µM | 310,000 compounds, 0.35% hits;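 active = fluorescence ratio B-score, a plate-corrected score, at least three library SD, with initial intensity B-score within 5 SD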
Target sequence (P51787 whole entry, looked up): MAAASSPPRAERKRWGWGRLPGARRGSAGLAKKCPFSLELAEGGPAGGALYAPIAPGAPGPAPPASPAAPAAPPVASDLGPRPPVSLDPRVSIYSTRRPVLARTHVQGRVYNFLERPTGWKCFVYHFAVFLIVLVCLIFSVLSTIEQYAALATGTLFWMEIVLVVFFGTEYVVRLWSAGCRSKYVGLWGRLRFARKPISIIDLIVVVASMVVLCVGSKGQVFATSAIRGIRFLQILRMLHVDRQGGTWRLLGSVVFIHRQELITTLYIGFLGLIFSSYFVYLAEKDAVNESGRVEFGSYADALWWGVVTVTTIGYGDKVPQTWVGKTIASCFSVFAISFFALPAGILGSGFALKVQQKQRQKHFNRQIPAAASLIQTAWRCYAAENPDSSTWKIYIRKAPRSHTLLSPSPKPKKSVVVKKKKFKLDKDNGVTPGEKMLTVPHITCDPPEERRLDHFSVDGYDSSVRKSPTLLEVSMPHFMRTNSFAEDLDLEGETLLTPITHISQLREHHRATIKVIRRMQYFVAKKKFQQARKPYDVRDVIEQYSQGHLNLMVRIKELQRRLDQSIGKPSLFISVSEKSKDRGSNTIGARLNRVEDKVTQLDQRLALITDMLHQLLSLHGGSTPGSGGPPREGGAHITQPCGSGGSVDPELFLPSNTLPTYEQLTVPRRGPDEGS
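Assay system: CHO-K1 cells stably expressing KCNQ1. Medium: assay buffer for compound exposure, DMSO matched across wells. Timing: 37 °C overnight plating, 90-min dark dye load, 20-min compound pretreatment. Signal: kinetic FluxOR fluorescence, 10 s baseline plus 110 s post-stimulus.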
KCNK9 inh – KCNK9 potassium channel inhibitors, primary screen, HEK293 cells, thallium flux. Potassium channel subfamily K member 9 (Homo sapiens), Q9NPC2. FluxOR thallium flux fluorescence; active compounds read low. B-score at 10 µM. 310,000 compounds, 1.2% hits. AID 488922, 2010;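 active = ratio B-score over 3 SD below the library mean, with starting fluorescence within 5 SD of its mean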;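 note: negative B-score means less thallium flux so channel inhibition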
KCNK3 block – human KCNK3 channel inhibitors, primary screen, CHO cells, FluxOR thallium flux, B-score; Potassium channel subfamily K member 3 (Homo sapiens), O14649; FluxOR fluorescence; active compounds read low; B-score at 10 µM; 340,000 compounds, 0.84% hits;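 active = B-score under library mean minus 4 SD, starting fluorescence ratio at most library mean plus 5 SD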;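 note: more negative B-score means stronger inhibition of thallium flux through KCNK3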
KCNQ1 inh – inhibitors of human KCNQ1 channel, primary screen, cell-based, thallium flux, high-throughput | B-score at 10 µM | AID 2642, 2010 | Potassium voltage-gated channel subfamily KQT member 1 (Homo sapiens), P51787 | 310,000 compounds, 1.3% hits | CHO-K1 KCNQ1, FluxOR thallium flux fluorescence; active compounds read high;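 active = compounds whose thallium flux B-score, printed positive for inhibition, exceeds three library SD while starting fluorescence stays within three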;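 note: channel opened by potassium depolarization with thallium stimulus after 20 min compound exposure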
KCC2 sec1 – KCC2 modulators in sodium-free buffer, confirmation, cell-based, HEK293 KCC2, thallium flux, secondary assay; shares compounds with Cl transport mod; FluoZin2 fluorescence; active compounds read high; normalised thallium flux (F/F0 slope) at 10 µM; 3,700 compounds, 15% hits; AID 1713, 2009;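 active = thallium flux slope above the same plate's solvent-only control mean plus 3 SD; inconclusive = the two replicate wells disagree; inactive = no significant difference from solvent-only control wells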
KCC2 bumet counter – thallium flux persisting under bumetanide in KCC2 cells, confirmation, counter-screen for KCC2 modulator project, cell-based, HEK293 KCC2, FluoZin2, secondary assay 3; shares compounds with Cl transport mod; HEK293-KCC2 + bumetanide/ouabain; active compounds read high; normalized thallium flux at 10 µM; 3,700 compounds, 49% hits; AID 1714, 2009;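 active = thallium entry rate above the same plate's blocked-transporter control wells by more than 3 SD; inconclusive = the two repeat wells disagree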;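 note: raw slope of fluorescence over initial fluorescence between 10 and 20 s after thallium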
KCC2 sec2 – KCC2 modulators without ouabain present, confirmation, cell-based, HEK293 KCC2, thallium flux, FluoZin2, secondary assay 2 | shares compounds with Cl transport mod | thallium flux FluoZin2 fluorescence; actives lie on both sides; F/F0 rise rate, 10–20 s post-thallium | normalized thallium flux at 10 µM | 3,700 compounds, 23% hits | AID 1715, 2009;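 active = thallium flux slope more than 3 SD above or below the plate's solvent-only control mean, mostly below; inconclusive = the two repeat wells disagreed; inactive = no significant shift from solvent-only controls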;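 note: raw slope with 0.1% DMSO as baseline and bumetanide as block control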
HEK counter1 – thallium flux modulation in parental HEK cells, confirmation, counter-screen for KCC2 modulator project, cell-based, counterscreen 1. HEK293 parental cells, thallium flux FluoZin2, ouabain; baseline-ratio fluorescence slope, 10–20 s after thallium. 3,700 compounds, 46% hits. AID 1716, 2009. shares compounds with Cl transport mod. thallium flux rate (normalised fluorescence) at 10 µM;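 active = thallium flux rate significantly above the same plate's solvent-only control wells, beyond their mean plus 3 SD; inconclusive = the two replicate wells gave conflicting results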
KCC2 ouabain – KCC2 inhibitors and activators, ouabain retest, confirmation, HEK-KCC2 cells; AID 1717, 2009; HEK293-KCC2, thallium flux FluoZin2 fluorescence; bidirectional: low = inhibitor, high = activator; shares compounds with Cl transport mod; 3,700 compounds, 48% hits; raw Tl+ flux slope (below DMSO = inhibition, above = activation) at 10 µM;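 active = thallium flux slope beyond 3 SD from same-plate DMSO control mean in most replicates, usually higher, sometimes lower; inconclusive = repeat tests gave conflicting results; inactive = no significant difference from controls in most replicates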;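 note: slope of initial-normalized fluorescence between seconds 10 and 20 after thallium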
HEK293 Tl flux2 – native HEK Tl+ uptake effects, second counter-screen – HEK cells, counterscreen 2, counter-screen for KCC2 modulator project, confirmation; thallium flux slope at 10 µM; HEK293 parental, thallium flux FluoZin-2 fluorescence slope; 3,700 compounds, 33% hits; shares compounds with Cl transport mod;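 active = thallium flux slope above the same plate's solvent-control mean plus 3 SD in both duplicate wells; inconclusive = duplicate wells that disagreed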;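 note: run without ouabain in cells lacking the KCC2 cotransporter; slope of fluorescence scaled to its starting value between 10 and 20 s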
Active calls of the source: *; i = inactive; ? = inconclusive; · = not tested or not shown.

SMILES	hERG protect	Cl transport mod	KCNQ1 pot	KCNK9 inh	KCNK3 block	KCNQ1 inh	KCC2 sec1	KCC2 bumet counter	KCC2 sec2	HEK counter1	KCC2 ouabain	HEK293 Tl flux2
CCN1c2ccccc2-c2nc3ccccc3n2C1c1ccncc1 (stereo not drawn)	-9.8	-0.0733	i	i	i	i	·	·	·	·	·	·
Cc1sc2ncnc(N3CCC(C(=O)Nc4sc5c(c4C(N)=O)CCC(C)C5)CC3)c2c1C (stereo not drawn)	·	·	·	·	i	·	·	·	·	·	·	·
Oc1[nH]c2ccccc2c1/C=N/c1nccs1	-12.2	15.1*	i	i	i	i	0.0132*	0.0231*	0.0345	?	?	?
Cc1ccc(S(=O)(=O)NC(=NCc2ccccc2)c2ccc(F)cc2)cc1	-2.6	·	i	i	i	i	·	·	·	·	·	·
c1ccc(OCCSc2nnnn2C2CCCCC2)cc1	-5.7	-2.79	i	i	i	i	·	·	·	·	·	·
CC(=O)NNC(=O)c1sc(=S)n2c1[nH]c(=O)c1sccc12	-10.1	8.19*	i	i	i	i	0.00759	0.0103*	0.0278	0.0121*	?	0.0118*
CCCCC(=O)c1ccc(OC(=O)c2ccc([N+](=O)[O-])cc2)cc1	·	·	·	·	i	·	·	·	·	·	·	·
Cc1ncccc1C(=O)N1CCCC(CNC(=O)c2ccc(-c3ccccc3)cc2)C1 (stereo not drawn)	-5.3	-4.39*	i	i	i	i	0.0107	0.00568	?	0.00811	0.0167*	0.0109
CCOc1ccc2[nH]c(=O)c(CN(CC3COCCO3)C(=O)c3ccc(C)cc3)cc2c1 (stereo not drawn)	-2.5	-1.6	i	i	i	i	·	·	·	·	·	·
CCCCNc1ncnc2c1nnn2Cc1ccccc1Cl	-6.6	·	i	i	i	i	·	·	·	·	·	·
CSc1ccccc1NC(=O)c1cnc2scc(C)n2c1=O	-19.8	-3.93*	i	i	i	i	0.00675	0.00456	0.0268*	0.00616*	?	0.00941
C/C(N)=C(/C#N)C(=O)CSc1nc2ccccc2c(=O)n1Cc1ccc(F)cc1	-5.3	95.1*	8*	i	i	i	?	0.0708*	0.0526*	0.0641*	0.0614*	0.0565*
CSc1nc2[nH]c3c(c2c2ncnn12)CCCC3	-8.6	-0.0136	i	i	i	i	0.00879	0.00608	0.0315	0.00752	0.0192	0.0108
CCCNC(=O)c1nnsc1S(=O)c1ccc(Cl)cc1 (stereo not drawn)	-13.2	0.357	i	i	i	i	·	·	·	·	·	·
CC(C)CNS(=O)(=O)c1cc(C(=O)OCC(=O)c2ccc3c(c2)OCCO3)c(Cl)cc1Cl	-9.3	0.874	i	i	i	i	·	·	·	·	·	·
Cc1cc(Cl)ccc1Oc1ccccc1C(=O)CC#N	-6.7	-5.51*	i	i	i	i	0.00641	0.00481	?	0.00648	?	0.00929
Cn1c(C(=O)OC(C(=O)NC2CCCC2)c2cccnc2)cc2sccc21 (stereo not drawn)	-10.0	-2.72*	i	i	i	i	0.00833	0.00625	0.028	0.0075	0.0448*	0.011*
COC(=O)CSc1nnc(CNC(=O)c2ccc(S(=O)(=O)N3CCCCC3)cc2)n1C	·	-0.355	·	·	i	·	·	·	·	·	·	·
Cc1cc(CN(C)C(=O)CC2C(=O)NCCN2Cc2c(F)cccc2Cl)on1 (stereo not drawn)	-10.0	7.87*	i	i	i	i	0.0158	0.00477	0.028	0.00764	0.0163	0.00996
CCC(=O)c1ccc(O)c(OC)c1	-7.8	0.0797	i	i	i	i	·	·	·	·	·	·
c1coc(CNc2nc3nonc3nc2NCc2ccco2)c1	·	·	·	·	i	·	?	0.00486	0.0277*	0.00732	0.0188	0.0106
COCCn1c(SCc2csc(-c3ccccc3)n2)nc2ccccc21	-10.8	-3.48*	i	i	i	i	0.00566	0.00494	0.0286	0.00509*	0.0153*	0.00907
Cc1cc(C)c2c(N=NN3CCCCC3)[nH]nc2n1	-20.6	-0.876	i	i	i	i	·	·	·	·	·	·
O=C(Nc1ccc(Cl)c(Cl)c1)Nc1ccccc1C(=O)O	-12.1	-4.52*	i	i	i	i	0.0145	?	0.0237*	0.00653	0.013	0.00936
Cc1ccc(C)c(OCCC(=O)NCCc2ccc(Cl)cc2)c1	-9.5	·	i	i	i	i	·	·	·	·	·	·
COc1cccc(-n2nc(C(=O)N3CC(C)CC(C)C3)c3ccccc3c2=O)c1 (stereo not drawn)	-16.7	4.37*	i	i	i	i	0.00717	0.00419	0.0316	0.00719	0.0193	0.0101
c1ccc(CSc2nnc(NC3=NCCCCC3)s2)cc1	-9.3	·	i	i	i	i	0.00764	0.00523	0.0282	0.00722	0.034*	0.0105
COc1cc(C=O)ccc1Oc1ccc(S(=O)(=O)N2CCOCC2)cc1[N+](=O)[O-]	·	·	·	·	i	·	·	·	·	·	·	·
